Data from ChEMBL document CHEMBL4321868, “Scaffold Simplification Strategy Leads to a Novel Generation of Dual Human Immunodeficiency Virus and Enterovirus-A71 Entry Inhibitors” (J Med Chem, 2020).
The source made the active and inactive calls. No cut-off for these calls is given here.

How the values were obtained:
[1] = test system: Human immunodeficiency virus 2; experiment: Antiviral activity against HIV-2 ROD infected in human MT4 cells assessed as reduction in virus-induced cytopathic effect preincubated for 30 mins followed by viral infection and measured after 5 days by MTS assay; conditions: Human immunodeficiency virus 2, ISOLATE ROD
[2] = test system: RD; experiment: Cytotoxicity against human RD cells assessed as induction of cell morphological changes; format: cell-based
[3] = test system: Enterovirus A71; experiment: Antiviral activity against Enterovirus A 71 BrCr harboring VP1 S184T mutant infected in human RD cells assessed as reduction in virus-induced cytopathic effect preincubated for 1 day followed by viral infection and measured after 3 days by MTS/PMS method; format: functional, organism-based, strain BRCR
[4] = test system: HeLa; experiment: Binding affinity to capsid protein VP1 five fold axis in Enterovirus A71 genotype B2 11316 infected in human HeLa cells at 20 uM measured after 1 hr by cryo-electron microscopic analysis; format: cell-based
[5] = target: Envelope glycoprotein gp160 (Human immunodeficiency virus 1, UniProt Q6QLK5); experiment: (§1) Inhibition of biotinylated-heparin binding to recombinant HIV1 3B gp120 by SPR analysis
Sequence of Envelope glycoprotein gp160 (Q6QLK5 whole entry): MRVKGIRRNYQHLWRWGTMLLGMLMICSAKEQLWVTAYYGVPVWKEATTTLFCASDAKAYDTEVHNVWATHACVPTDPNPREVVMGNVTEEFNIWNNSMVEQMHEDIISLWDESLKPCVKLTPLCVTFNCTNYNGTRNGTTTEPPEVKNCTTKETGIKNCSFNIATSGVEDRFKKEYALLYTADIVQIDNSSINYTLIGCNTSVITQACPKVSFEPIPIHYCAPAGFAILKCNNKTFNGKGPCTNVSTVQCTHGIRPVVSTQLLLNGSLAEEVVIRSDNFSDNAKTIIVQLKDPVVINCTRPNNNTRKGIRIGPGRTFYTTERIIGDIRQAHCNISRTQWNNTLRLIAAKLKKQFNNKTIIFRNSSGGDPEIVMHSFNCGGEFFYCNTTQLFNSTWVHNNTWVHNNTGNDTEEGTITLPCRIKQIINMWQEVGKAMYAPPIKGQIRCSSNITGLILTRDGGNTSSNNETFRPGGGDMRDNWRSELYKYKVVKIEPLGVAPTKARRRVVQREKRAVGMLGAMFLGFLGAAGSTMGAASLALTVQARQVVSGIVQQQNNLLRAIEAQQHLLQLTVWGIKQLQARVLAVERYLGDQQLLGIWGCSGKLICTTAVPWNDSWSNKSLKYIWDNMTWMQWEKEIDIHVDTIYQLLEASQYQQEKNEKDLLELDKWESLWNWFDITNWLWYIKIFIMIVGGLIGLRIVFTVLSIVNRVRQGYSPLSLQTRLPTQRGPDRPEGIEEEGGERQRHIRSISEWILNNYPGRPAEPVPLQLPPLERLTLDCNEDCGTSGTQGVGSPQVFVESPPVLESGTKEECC
How it was run: (§2)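 SPR at 25 °C in PBS with 5% DMSO, 0.005% Tween20, pH 7.4. Minimally biotinylated heparin captured (880 RU) on streptavidin chip. Recombinant HIV-1 IIIB gp120 (10 nM) alone or premixed with a compound concentration range injected 2 min at 10 μl/min; regenerated with 1 M NaCl/10 mM NaOH. Double-referenced; RU converted to % inhibition vs gp120 alone; nonlinear fit, three experiments.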

[6] = target: Envelope glycoprotein gp160 (Human immunodeficiency virus 1) (UniProt Q6QLK5); experiment: as §1
Sequence of Envelope glycoprotein gp160 (Human immunodeficiency virus 1) (Q6QLK5 1-814): as the sequence (Q6QLK5 whole entry) above
How it was run: as §2

[7] = test system: Enterovirus A71; experiment: Antiviral activity against Enterovirus A71 genotype C2 H08300 461812 infected in human RD cells assessed as reduction in virus-induced cell death preincubated for 1 day followed by viral infection and measured after 3 days by microscopic analysis; format: functional; design: scale not given: the % may be the effect or the level left
How it was run: (§3)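 RD cells were seeded in 96-well plates and infected the next day at low MOI, with serial compound dilutions added at the same time. Plates were incubated at 37 °C, 5% CO2 for 3 days, until untreated infected controls died. Cell death was quantified by MTS/PMS and EC50 calculated from dose-response curves. Values come from more than 2 dose-response curves across more than 1 experiment, with microscopic quality control.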

[8] = test system: Enterovirus A71; experiment: Antiviral activity against Enterovirus A 71 BrCr harboring VP1 P246S mutant infected in human RD cells assessed as reduction in virus-induced cytopathic effect preincubated for 1 day followed by viral infection and measured after 3 days by MTS/PMS method; format: functional, organism-based, strain BRCR
[9] = test system: Enterovirus A71; experiment: Antiviral activity against Enterovirus A71 genotype B5 TW/70902/08 infected in human RD cells assessed as reduction in virus-induced cell death preincubated for 1 day followed by viral infection and measured after 3 days by […]; format: functional; design: scale not given: the % may be the effect or the level left
How it was run: as §3

[10] = target: Envelope glycoprotein gp160 (Human immunodeficiency virus 1) (UniProt Q6QLK5); experiment: Binding affinity to recombinant HIV1 3B gp120 by SPR analysis
[11] = test system: Enterovirus A71; experiment: Antiviral activity against Enterovirus A 71 BrCr infected in human RD cells assessed as reduction in virus-induced cell death preincubated for 1 day followed by viral infection and measured after 3 days by microscopic analysis; format: functional, strain BRCR; design: scale not given: the % may be the effect or the level left
How it was run: as §3

[12] = test system: Human immunodeficiency virus 1; experiment: Antiviral activity against HIV1 3B infected in human MT4 cells assessed as reduction in p24 production at 20 uM administered at onset of infection measured 8 hrs post-infection by ELISA; format: functional, organism-based
[13] = test system: Enterovirus A71; experiment: Antiviral activity against Enterovirus A71 genotype B2 11316 infected in human RD cells assessed as reduction in virus-induced cell death preincubated for 1 day followed by viral infection and measured after 3 days by microscopic analysis; format: functional; design: scale not given: the % may be the effect or the level left
How it was run: as §3

[14] = test system: Enterovirus A71; experiment: Antiviral activity against Enterovirus A71 genotype C4 TW/1956/05 infected in human RD cells assessed as reduction in virus-induced cell death preincubated for 1 day followed by viral infection and measured after 3 days by microscopic analysis; format: functional; design: scale not given: the % may be the effect or the level left
How it was run: as §3

[15] = Cytotoxicity against human MT4 cells assessed as reduction in cell viability measured after 5 days by MTS/PES assay; format: cell-based
How it was run: (§4)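 MT-4 cells (RPMI-1640, 10% FCS, 1% L-glutamine) pre-incubated 30 min at 37 °C with compound, then infected with HIV-1 NL4.3 or HIV-2 ROD according to stock TCID50. After 5 days, CPE scored microscopically and viability read by MTS/PES at A490 to derive EC50; cytotoxicity measured by MTS/PES at 5 days in the same cells. SI = CC50/EC50. Mean ± S.D. of at least 3 experiments.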

[16] = test system: Human immunodeficiency virus 1; experiment: Antiviral activity against HIV1 3B infected in human MT4 cells assessed as reduction in p24 production at 20 uM incubated for 1 hr prior to viral infection followed by compound washout and measured 8 hrs post-infection by ELISA; format: functional, organism-based
[17] = test system: Enterovirus A71; experiment: Antiviral activity against Enterovirus A 71 BrCr infected in human RD cells assessed as reduction in virus-induced cytopathic effect preincubated for 1 day followed by viral infection and measured after 3 days by MTS/PMS method; format: functional, organism-based; conditions: strain BRCR
How it was run: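 RD cells seeded in 96-well plates; next day serial compound dilutions plus virus at low MOI added. Incubation at 37 °C, 5% CO₂ until full CPE in untreated infected controls (3 days). Viability read by MTS/PMS; EC50 as 50% inhibition of virus-induced death from dose-response curves. CC50 from uninfected treated cells in the same setup; SI = CC50/EC50.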

[18] = test system: RD; experiment: Cytotoxicity against human RD cells assessed as adverse effect on cell; format: cell-based
[19] = test system: Enterovirus A71; experiment: Antiviral activity against Enterovirus A 71 BrCr harboring VP1 S184T/P246S mutant infected in human RD cells assessed as reduction in virus-induced cytopathic effect preincubated for 1 day followed by viral infection and measured after 3 days by MTS/PMS method; format: functional, organism-based, strain BRCR
[20] = target: Human immunodeficiency virus type 1 reverse transcriptase (Human immunodeficiency virus 1) (UniProt Q72547); conditions: 3B, MT4, 12 uM
[21] = test system: Enterovirus A71; experiment: Antiviral activity against Enterovirus A71 genotype C4 TW/1956/05 infected in human RD cells assessed as reduction in virus-induced cytopathic effect preincubated for 1 day followed by viral infection and measured after 3 days by MTS/PMS method; format: functional, organism-based; conditions: Enterovirus A, genotype C4 TW/1956/05, RD
How it was run: (§5)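 RD cells seeded in 96-well plates; next day serial compound dilutions plus virus at low MOI added. Incubation at 37 °C, 5% CO₂ until full CPE in untreated infected controls (3 days). CC50 from uninfected treated cells in the same setup; SI = CC50/EC50.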

[22] = test system: Enterovirus A71; experiment: Antiviral activity against Enterovirus A71 genotype C2 H08300 461812 infected in human RD cells assessed as reduction in virus-induced cytopathic effect preincubated for 1 day followed by viral infection and measured after 3 days by MTS/PMS method; format: functional, organism-based; conditions: Enterovirus A, genotype C2 H08300 461812, RD
How it was run: as §5

[23] = Selectivity index, ratio of CC50 for human MT4 cells to EC50 for HIV-1 NL4.3 infected in human MT4 cells
[24] = test system: Enterovirus A71; experiment: Antiviral activity against Enterovirus A71 genotype B2 11316 infected in human RD cells assessed as reduction in virus-induced cytopathic effect preincubated for 1 day followed by viral infection and measured after 3 days by MTS/PMS method; format: functional, organism-based; conditions: Enterovirus A, genotype B2 11316, RD
How it was run: as §5

[25] = test system: Enterovirus A71; experiment: Antiviral activity against Enterovirus A71 genotype B5 TW/70902/08 infected in human RD cells assessed as reduction in virus-induced cytopathic effect preincubated for 1 day followed by viral infection and measured after 3 days by MTS/PMS method; format: functional, organism-based; conditions: Enterovirus A, genotype B5 TW/70902/08, RD
How it was run: as §5

[26] = Selectivity index, ratio of CC50 for human MT4 cells to EC50 for HIV1 NL4.3 infected in human MT4 cells; format: toxicity, cell-based; conditions: read-out: Ratio CC50/EC50
How it was run: as §4

[27] = test system: Human immunodeficiency virus 1; experiment: Antiviral activity against HIV1 NL4.3 infected in human MT4 cells assessed as reduction in virus-induced cytopathic effect preincubated for 30 mins followed by viral infection and measured after 5 days by MTS assay; format: functional, organism-based; conditions: Human immunodeficiency virus 1, NL4.3, MT4

Row | SMILES | EC50 [1] [µM] | Activity [2] | EC50 [3] [µM] | Activity [7] [%] | EC50 [8] [µM] | Activity [9] [%] | Activity [11] [%] | Activity [13] [%] | Activity [14] [%] | CC50 at 120 h [15] [µM] | EC50 [17] [µM] | EC90 [17] [µM] | Activity [18] | EC50 [19] [µM] | other results
1 | O=C(CCOCC(COCCC(=O)NC(Cc1c(-c2cc(C(=O)O)cc(C(=O)O)c2)[nH]c2ccccc12)C(=O)O)(COCCC(=O)NC(Cc1c(-c2cc(C(=O)O)cc(C(=O)O)c2)[nH]c2ccccc12)C(=O)O)COCCC(=O)NC(Cc1c(-c2cc(C(=O)O)cc(C(=O)O)c2)[nH]c2ccccc12)C(=O)O)NC(Cc1c(-c2cc(C(=O)O)cc(C(=O)O)c2)[nH]c2ccccc12)C(=O)O (configuration not stated) | 0.02 | Non-Toxic | 0.9 | 100 | 0.2 | 100 | 100 | 100 | 100 | > 100 | 0.04 to 0.109 | 0.16 | Non-Toxic | 0.3 | Activity [4]: Active; IC50 [5]: 0.211 µM; inhibition [6]: Dose-dependent effect; Activity [10]: Dose-dependent effect; Activity [12]: Active; Activity [16]: Active
2 | Cc1cn([C@H]2C[C@H](N=[N+]=[N-])[C@@H](CO)O2)c(=O)[nH]c1=O | – | – | – | – | – | – | – | – | – | – | – | – | – | – | inhibition [20]: Active
3 | O=C(CCC(CCC(=O)N[C@H](Cc1c[nH]c2ccccc12)C(=O)O)(CCC(=O)N[C@H](Cc1c[nH]c2ccccc12)C(=O)O)NC(=O)CCOCC(COCCC(=O)NC(CCC(=O)N[C@H](Cc1c[nH]c2ccccc12)C(=O)O)(CCC(=O)N[C@H](Cc1c[nH]c2ccccc12)C(=O)O)CCC(=O)N[C@H](Cc1c[nH]c2ccccc12)C(=O)O)(COCCC(=O)NC(CCC(=O)N[C@H](Cc1c[nH]c2ccccc12)C(=O)O)(CCC(=O)N[C@H](Cc1c[nH]c2ccccc12)C(=O)O)CCC(=O)N[C@H](Cc1c[nH]c2ccccc12)C(=O)O)COCCC(=O)NC(CCC(=O)N[C@H](Cc1c[nH]c2ccccc12)C(=O)O)(CCC(=O)N[C@H](Cc1c[nH]c2ccccc12)C(=O)O)CCC(=O)N[C@H](Cc1c[nH]c2ccccc12)C(=O)O)N[C@H](Cc1c[nH]c2ccccc12)C(=O)O | 6.6 | Non-Toxic | 1.99 | 100 | 4.71 | 100 | 100 | 100 | 100 | > 100 | 0.28 to 0.3 | 0.5 | Non-Toxic | 8.93 | EC50 [21]: 0.0002 µM; EC50 [22]: 0.0011 µM; selectivity ratio [23]: > 43; EC50 [24]: 0.0004 µM; EC50 [25]: 0.0002 µM; selectivity ratio [26]: > 43; EC50 [27]: 2.3 µM
